ABHD4 inh – inhibitors of mouse ABHD4; 370,000 tested, 0.54% active; inhibition, % at 8.92 µM; Q8VD66; purified mABHD4, FP-Rh probe fluorescence polarization; AID 720543;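 active = inhibition exceeding the mean over every tested compound plus 3 SD, cut at about 30% in these data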
Target sequence (Q8VD66 whole entry, looked up): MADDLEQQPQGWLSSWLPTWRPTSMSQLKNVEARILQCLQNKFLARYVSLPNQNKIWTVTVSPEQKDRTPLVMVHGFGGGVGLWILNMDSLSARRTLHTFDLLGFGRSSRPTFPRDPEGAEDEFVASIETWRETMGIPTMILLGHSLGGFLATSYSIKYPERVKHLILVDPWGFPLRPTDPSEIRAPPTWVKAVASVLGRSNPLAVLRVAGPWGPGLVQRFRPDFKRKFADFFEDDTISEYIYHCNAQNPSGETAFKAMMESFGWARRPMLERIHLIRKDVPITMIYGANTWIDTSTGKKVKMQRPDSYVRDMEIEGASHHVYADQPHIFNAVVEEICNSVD
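Assay system: Wild-type mouse ABHD4 protein | Medium: HEPES pH 7.0 buffer, 150 mM NaCl, 0.01% Pluronic F-127 | Incubation: Enzyme–compound pre-incubation 45 min, then probe 60 min, both 25 °C | Technique: Fluorescence polarization with parallel and perpendicular emission, 525/598 nm | Evaluation: % inhibition of FP-Rh probe binding versus controls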
TCR-CD3 inh – blocks the human TCR-CD3 interaction; inhibition, % at 9.4 µM; 360,000 tested, 0.37% active; TAMRA-labeled TCR probe fluorescence, biochemical; in the data active = inhibition above about 19%;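 also: recombinant mutant TCR 2C K166C tagged with TAMRA read by polarization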
HTRA1 inh – HTRA1 (human) protease inhibition | inhibition, % at 5.96 µM | recombinant HTRA1, FP-rhodamine activity-based probe, fluorescence polarization | Q92743 | AID 504803 | 340,000 tested, 0.5% active; in the data active = inhibition above about 36%
PRMT1 inh – PRMT1 (human) inhibition, primary screen | recombinant PRMT1, activity-based probe fluorescence polarization | inhibition, % at 2.79 µM | 370,000 tested, 1.3% active;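 active = inhibition above about 21% made by adding two undisclosed values, limit read from the data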
SIAE primary – inhibitors of human sialic acid acetylesterase SIAE; 370,000 tested, 0.69% active; Q9HAT2; inhibition, % at 9.66 µM; AID 1053197; SIAE FP-Rh probe binding, fluorescence polarization;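 active = inhibition above a cutoff: mean of compounds within the control limits plus 3 SD of those, cut at about 17% in these data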
PRMT1 confirm – PRMT1 (human) inhibition, FP confirmation; shares compounds with PRMT1 inh; recombinant His-PRMT1, activity-based probe fluorescence polarization; inhibition, % at 2.79 µM; 3,300 tested, 42% active;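 active = mean inhibition across replicates above the hit cutoff derived for the earlier primary screen, cut at about 22% in these data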
Numbers stand for hits; n = inactive; x = no result shown. Only some compounds are listed: those with a hit (about 2.5% of all), similar ones and a draw of the others.

SMILES	ABHD4 inh	TCR-CD3 inh	HTRA1 inh	PRMT1 inh	SIAE primary	PRMT1 confirm
COc1ccc(CNC(=O)O[C@H]2CC[C@@]34CCCN3C(=O)CCC[C@H]4C2)cc1OC	n	x	x	n	n	x
Cc1cc(C)cc(N2C(=O)CC(Sc3ccccc3C(=O)O)C2=O)c1 (centres undefined)	n	n	n	49	n	n
COc1ccccc1NC(CC(=O)c1ccccc1)C(=O)OCC(=O)c1ccc(C)c(C)c1 (centres undefined)	n	n	n	50.3	n	n
O=C(CSc1nccn(-c2ccc(Br)cc2)c1=O)Nc1ccccc1F	n	n	n	46	n	n
COC(=O)[C@]12C[C@H](CC(=O)NCc3cccc4ccccc34)C(=O)N(Cc3ccc(Cl)cc3Cl)C1=C[C@H](C(C)(C)C)O[C@@H]2C	n	x	x	n	n	x
COc1ccc(-c2cc(NC(=O)Cc3c[nH]c4ccccc34)ccc2Nc2cccnc2)c(OC)c1	n	n	x	n	n	x
O=C(CCCN1C(=O)/C(=C/c2ccco2)SC1=S)Nc1cccc(C(=O)O)c1	n	n	n	33	n	n
Cc1cc(-c2ccco2)n(-c2ccccc2)n1	n	n	n	43	n	21
COc1ccc(C2CC(=O)C(c3ccccc3C)=CN2Cc2ccccc2)cc1 (centres undefined)	n	n	x	n	n	x
NC(=O)C1CCN(C2CC(=O)N(Cc3ccc(N4CCCC4=O)cc3)C2=O)CC1 (centres undefined)	n	n	n	58	n	n
COc1cccc(C(=O)N[C@H](C(=O)N2CCC[C@H]2C(=O)NCc2ccccc2)c2ccccc2)c1	n	n	x	n	n	x
O=C(CSC(=O)c1ccccc1)Nc1ccccc1F	n	n	n	29	n	26
CCN1C(=O)/C(=C2\SC(=S)N(CCCOC)C2=O)c2ccccc21	n	n	n	n	n	x
CCOC(=O)C1NC(=O)CC1c1ccccc1 (centres undefined)	n	n	n	n	n	x
C[C@@H]1CN([C@@H](C)CO)C(=O)CCCn2cc(nn2)CO[C@H]1CN(C)C(=O)Nc1ccc(C(C)(C)C)cc1	n	n	x	n	n	x
CCN(c1ccccc1)S(=O)(=O)c1ccc(C(=O)N(CCCN(C)C)c2nc3cc4c(cc3s2)OCO4)cc1	n	n	n	n	n	x
O=c1c2ccccc2sn1-c1ccc(S(=O)(=O)N2CCCC2)cc1	n	n	n	95	n	97
CCCOc1cc(N(CC)CC)ccc1/C=C(/C#N)c1nc2ccc(C)cc2[nH]1	n	n	n	n	n	x
Oc1ccc(C(=S)N2CCN(c3cccc(Cl)c3)CC2)cc1	n	n	n	29	n	n
COC(=O)c1nc(NNC(=O)c2ccccc2)sc1-c1ccccc1	n	n	n	43	n	n
CCOC(=S)SCc1cn2cccc(C)c2n1	n	n	n	56.7	n	n
O=C(O)c1cc(-c2ccc(/C=C3\NC(=O)N(c4ccccc4)C3=O)o2)ccc1Cl	n	n	n	n	n	x
COc1ccc(C(=O)CCN2CCN(c3ccccc3OC)CC2)cc1	n	n	n	n	n	x
CCN(CC)C1CC(=O)N(c2cccc(Cl)c2)C1=O (centres undefined)	n	n	n	34	n	29
CCN(CC)C(=O)CSc1nc2ccccc2c(=O)n1-c1cccc(OC)c1	n	n	n	n	n	x
SMILES	ABHD4 inh	TCR-CD3 inh	HTRA1 inh	PRMT1 inh	SIAE primary	PRMT1 confirm
CC1C(=O)N(Cc2cn(CCC3OCCCO3)nn2)CCS(=O)(=O)N1Cc1ccc(-c2ccc(F)nc2)cc1 (centres undefined)	n	n	n	55	n	n
Cc1ccc(-c2c3c(nc4sc(C(N)=O)c(N)c24)CCCC3)o1	n	n	n	32.2	n	n
CCOC(=O)C1CSCCS(=O)(=O)N1Cc1ccccc1C (centres undefined)	n	n	x	n	n	x
Cc1ccc(N=C2C(=O)Nc3ccccc32)cc1	n	n	n	n	n	x
Cn1c(COc2ccc(Br)cc2)nnc1SC1CCc2ccccc2C1=O (centres undefined)	n	n	n	53	n	n
Cc1ccc2c(c1)C(N1CCCC1=O)CC(c1ccco1)N2 (centres undefined)	n	n	n	24.8	n	n
CC(=O)C1=C(O)C(=O)N(c2ccc(S(N)(=O)=O)cc2)C1c1cccc([N+](=O)[O-])c1 (centres undefined)	n	n	n	n	n	x
CCOc1cc2c3c(c1)C1(Nc4ccccc4S1)C(=O)N3C(C)(C)CC2C (centres undefined)	n	n	n	78.2	n	n
Cc1c(-n2c(O)c(C3=c4ccccc4=NC3=O)sc2=S)c(=O)n(-c2ccccc2)n1C	n	n	n	n	n	x
O=C(O)C1CSC(c2coc3ccccc3c2=O)N1 (centres undefined)	n	n	n	51	n	35
S=C(c1ccc(Br)cc1)N1CCN(Cc2ccccc2)CC1	n	n	n	64	n	77
Cc1cc(C)c2c(=O)n(CC(=O)N3CCC(N4CCCCC4)CC3)sc2n1	n	n	n	78.4	n	n
O=C(Nc1ccc(Nc2ccccc2)cc1)c1ccc(Cl)cc1	n	n	n	n	n	x
CCN(CC)C(=O)CC[C@H]1CC[C@]2(CCCN(Cc3cccnc3)C2)O1	n	x	x	n	n	x
O=C(CSC1=NC(=O)C(Cc2ccccc2)C(=O)N1)NC1CCCCC1 (centres undefined)	n	n	n	n	n	x
O=C1OCCN1/N=C/c1ccc([N+](=O)[O-])o1	n	n	n	n	n	x
Cc1ccc(C2C3=C(CC(C)(C)CC3=O)Nc3[nH]c(=S)[nH]c(=O)c32)cc1 (centres undefined)	n	n	n	52	n	n
O=C(O)c1ccccc1NC(=S)NC(=O)c1sc2ccccc2c1Cl	n	n	n	31.8	n	31.8
Cc1ccc2c(c1)N(CCCC(=O)NCc1ccc(F)cc1)C(=O)CO2	n	x	x	n	n	x
CC(C)CNC(=O)C1Nc2ccc(C(F)(F)F)cc2C2C=CCC12 (centres undefined)	n	n	n	n	n	x
Nc1c(C(=O)Nc2ccccc2)sc2nc3c(c(-c4ccco4)c12)CCC3	n	n	n	n	n	x
C[C@H]1[C@@H](OC(=O)Nc2cc(Cl)ccc2Cl)CC[C@@]23CCCN2C(=O)CCC[C@@H]13	n	x	x	n	n	x
Cc1cc(C)n(CC(=O)NC2C(=O)N3C(C(=O)O)=C(CSc4nnc(C)s4)CSC23)n1 (centres undefined)	n	n	n	35.0	n	n
CCCCCc1ccc(NC(=O)OCCCN2CCC3(CCC(c4ccccc4)CC3)C2=O)cc1 (centres undefined)	n	x	x	n	n	x
Cc1ccc(-c2nc(N)sc2CC(=O)OCC(=O)N2C(C)CCCC2C)cc1 (centres undefined)	n	n	n	49	n	n
COc1ccc(Cn2cc(COC(=O)NCC(C)C)nn2)cc1	n	x	x	n	n	x
